Paper PMC4819167 (Biochemistry, 2016)

Legend:
pUL15C [1] = molecular target: T1, pUL15C (Human herpesvirus 1, UniProt P04295); test: Dual-probe fluorescence assay of pUL15C nuclease activity; format: biochemical
pUL15C [2] = molecular target: T1, pUL15C; test: Differential scanning fluorimetry; format: binding; settings: wild-type pUL15C, DSF
Procedure, shortened: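 Binding read by thermal shift: test compound added from a 1 mM DMSO stock to 1.6 µM pUL15C in 20 mM HEPES (pH 7.5), 10 mM MgCl₂, 100 mM NaCl and SYPRO Orange (1:2000). Heated 30 to 80 °C in 0.2 °C steps. Fluorescence was read at ex 483 / em 568 nm, ΔTm was derived from melt curves, and runs were in duplicate.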

pUL15C [3] = molecular target: T1, pUL15C; test: Michaelis-Menten kinetic analysis with the dual-probe fluorescence assay; format: biochemical, herpes simplex virus
pUL15C [4] = molecular target: T1, pUL15C; test: Yonetani-Theorell analysis of pUL15C nuclease inhibition; format: biochemical; settings: compound 21 0-0.4 μM, raltegravir 0-2.0 μM, substrate 250 nM
pUL15C [5] = molecular target: T1, pUL15C; test: pUL15C nuclease activity on supercoiled plasmid, agarose gel electrophoresis; format: biochemical, herpes simplex virus
Lys700Ala pUL15C = Lys700Ala pUL15C (Human herpesvirus 1, UniProt P04295, K700A); test: Differential scanning fluorimetry; format: binding, herpes simplex virus; settings: DSF, 20 μM β-thujaplicinol
DNase I = DNase I (Bos taurus, UniProt P00639); test: DNase I cleavage of substrate 21D/33D; format: biochemical; settings: 1 mM Mn2+, 20 μM compound
HSV-1 = settings: at noncytotoxic concentrations; cited from earlier work
HSV-2 = settings: at noncytotoxic concentrations; cited from earlier work

Sequence of DNase I (P00639 23-282): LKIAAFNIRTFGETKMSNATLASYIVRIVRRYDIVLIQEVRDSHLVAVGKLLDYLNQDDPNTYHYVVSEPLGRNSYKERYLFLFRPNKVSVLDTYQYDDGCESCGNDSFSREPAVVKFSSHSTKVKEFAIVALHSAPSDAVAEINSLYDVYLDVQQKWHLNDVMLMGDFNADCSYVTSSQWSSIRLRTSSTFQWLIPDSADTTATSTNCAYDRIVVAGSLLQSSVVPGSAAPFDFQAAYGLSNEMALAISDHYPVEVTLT

## CCN1C[C@H](C)n2c(c(O)c3c(=O)n(Cc4ccc(F)c(Cl)c4)nc(C(=O)NC)c32)C1=O [MK2048]
pUL15C [1]; read-out: IC50, pUL15C nuclease activity, dual-probe fluorescence assay, 0.3 μM pUL15C, 250 nM DNA duplex, 1 mM MnCl2, 37 °C, triplicate
  IC50: > 10000 nM
pUL15C [2]
  decrease of the Tm of pUL15C (destabilizing effect): ~0.5 °C

## C[C@@H]1CCO[C@H]2Cn3cc(C(=O)NCc4ccc(F)cc4F)c(=O)c(O)c3C(=O)N12 [dolutegravir]
pUL15C [1]
  IC50: 1100 ± 90 nM

## COc1cc2c(cc1Cc1cccc(Cl)c1F)c(=O)c(C(=O)O)cn2[C@H](CO)C(C)C [elvitegravir]
pUL15C [1]
  IC50: > 10000 nM
pUL15C [2]
  decrease of the Tm of pUL15C (destabilizing effect): ~0.5 °C

## Cc1nnc(C(=O)NC(C)(C)c2nc(C(=O)NCc3ccc(F)cc3)c(O)c(=O)n2C)o1 [raltegravir]
pUL15C [1]
  IC50: 390 ± 50 nM
pUL15C [3]
  Ki: 1000 ± 100 nM
pUL15C [3]; Lineweaver-Burke plot
  mode of pUL15C inhibition: noncompetitively inhibits
pUL15C [4]
  binding-site overlap of compound 21 and raltegravir (Yonetani-Theorell plot): mutually exclusive

## CC(C)c1ccc(O)c(=O)c(O)c1 [β-thujaplicinol]
pUL15C [5]
  IC50: 2000 nM
Lys700Ala pUL15C
  increase of Tm of the Lys700Ala mutant: 4.30 °C
DNase I
  inhibition of DNase I cleavage of substrate 21D/33D: insensitive to inhibition
HSV-1
  replication of wild-type and ACV-resistant HSV-1: suppress replication
HSV-2
  replication of wild-type and ACV-resistant HSV-2: suppress replication

## manicol
HSV-1
  replication of wild-type and ACV-resistant HSV-1: suppress replication
HSV-2
  replication of wild-type and ACV-resistant HSV-2: suppress replication
